Experimental data gathered from unrelated publications.
Each line is one published result; the experiments were not run side by side. pEC50, pIC50: −log10 of the molar value. Values after ≈ are worked out from the molar mass of the structure shown.

| SMILES | organism | test | system | setting | measurement | result |
| --- | --- | --- | --- | --- | --- | --- |
| O=C(OC[C@H]1O[C@H](n2cnc3c(Cl)nc(Cl)nc32)[C@@H](F)[C@@H]1F)c1ccccc1 | Hepatitis C virus | viral replication, inhibitor | Huh-7 | replicon | pEC50 | > 5.00 |
| O=C(O)c1cn(C2CC2)c2cc(N3CCNCC3)c(F)cc2c1=O | Acinetobacter baumannii | microbial killing, broth dilution |  |  | MBC | 0.25 µg/mL (≈ 0.754 µM) |
| CCOC(=O)N[C@H](CC(C)C)C(=O)N1CCC[C@@H]1C(=O)Nc1ccc(C#CC#Cc2ccc(NC(=O)[C@H]3CCCN3C(=O)[C@@H](CC(C)C)NC(=O)OCC)cc2)cc1 | Hepatitis C virus | viral replication, inhibitor, luciferase | Huh-5-2, GETYPE1B | 72 h, replicon | pEC50 | < 5.00 |
| N#Cc1cc(-c2nc3ccccc3s2)c(=O)n(NS(=O)(=O)c2ccccc2)c1N | Enterovirus B | plaque formation | BGM, B4 |  | IC50 | 84 µg/mL |
| Oc1ccc(/C=C/c2cc(O)cc(O)c2)cc1 | Leishmania tarentolae | parasite growth, resazurin |  | 48 h, promastigote | pIC50 | 4.10 |
| N#CC(=Cc1cn(-c2ccccc2)nc1-c1ccccc1)C1=NC(=O)CS1 | Acinetobacter baumannii | microbial killing, broth dilution |  |  | MBC | 0.5 µg/mL (≈ 1.35 µM) |
| Cc1ccc(C(=O)CNc2nc(NS(=O)(=O)c3ccccc3)ncc2-c2nc3ccccc3s2)cc1 | Enterovirus B | plaque formation | BGM, B4 |  | IC50 | 90 µg/mL |
| COC(=O)N[C@H](C(=O)N1CCC[C@H]1C(=O)Nc1cccc(C#CC#Cc2cccc(NC(=O)[C@@H]3CCCN3C(=O)[C@@H](NC(=O)OC)C(C)C)c2)c1)C(C)C | Hepatitis C virus | viral replication, inhibitor, luciferase | Huh-5-2, GETYPE1B | 72 h, replicon | pEC50 | 9.92 |
| CCCCC(=O)N1C(=O)/C(=C(/C)O)C(=O)C1CC(C)C (stereo not drawn) | Proteus mirabilis | microbial growth | ATCC25933 |  | MIC | > 200 µg/mL |
| CC1(C)OC[C@@]2(C)[C@H]3CC[C@@H]4CN(Cc5ccc(C(C)(C)C)cc5)[C@@H](C5=CCOC5=O)C[C@H]4[C@]3(C)CC[C@H]2O1 | unidentified human coronavirus | cytopathic effect | MRC5 | 25 µM, 72 h | inhibition | 103% |
| CCCCCCC/C=C/C(=O)N1C(=O)/C(=C(/C)O)C(=O)C1Cc1ccc(O)cc1 (stereo not drawn) | Proteus mirabilis | microbial growth | ATCC25933 |  | MIC | > 200 µg/mL |
| [N-]=[N+]=Nc1nc(N=[N+]=[N-])c2ncn([C@@H]3O[C@H](COC(=O)c4ccccc4)[C@@H](F)[C@@H]3F)c2n1 | Hepatitis C virus | viral replication, inhibitor | Huh-7 | replicon | EC90 | > 10 µM |
| CCCCCCC/C=C/C(=O)N1C(=O)/C(=C(/C)O)C(=O)C1CCCCN (stereo not drawn) | Proteus mirabilis | microbial growth | ATCC25933 |  | MIC | > 200 µg/mL |
| C[C@]1(CO)[C@H]2CC[C@@H]3CN(Cc4ccc(F)c(Cl)c4)[C@@H](C4=CCOC4=O)C[C@H]3[C@]2(C)CC[C@H]1O | unidentified human coronavirus | cytopathic effect | MRC5 | 25 µM, 72 h | inhibition | 20% |
| CCCCOC(=O)N[C@H](C(=O)N1CCC[C@H]1C(=O)Nc1cccc(C#CC#Cc2cccc(NC(=O)[C@@H]3CCCN3C(=O)[C@@H](NC(=O)OCCCC)[C@@H](C)CC)c2)c1)[C@H](C)CC | Hepatitis C virus | viral replication, inhibitor, luciferase | Huh-5-2, GETYPE1B | 72 h, replicon | pEC50 | < 5.00 |
| Nc1nc2c(ncn2[C@@H]2O[C@H](CO)[C@@H](F)[C@@H]2F)c(=O)[nH]1 | Hepatitis C virus | viral replication, inhibitor | Huh-7 | replicon | EC90 | > 10 µM |
| CC(C)Oc1c(NC(=O)c2ccc(NC(=O)[C@H](CC(N)=O)NC(=O)c3ccc(NC(=O)c4ccc(C#N)cn4)cc3)cc2)ccc(C(=O)Nc2ccc(C(=O)O)cc2)c1O | Proteus mirabilis | microbial growth | DSM4479 |  | MIC | 4 µg/mL (≈ 4.92 µM) |
| CCOC(=O)C=c1[nH]c(=O)c(=Cc2cn(-c3ccccc3)nc2-c2ccccc2)s1 | Acinetobacter baumannii | microbial growth, well diffusion |  | 100000 µg/mL | inhibition zone | 12 mm |

| SMILES | organism | test | system | setting | measurement | result |
| --- | --- | --- | --- | --- | --- | --- |
| C[C@@]12COCO[C@@H]1CC[C@]1(C)[C@@H]2CC[C@@H]2CN(Cc3ccccc3)[C@@H](C3=CCOC3=O)C[C@H]21 | unidentified human coronavirus | cytopathic effect | MRC5 | 25 µM, 72 h | inhibition | 9.5% |
| C[C@@]1(O)[C@H](O)[C@@H](CO)O[C@H]1n1ccc(N)nc1=O | Hepatitis C virus | viral replication, inhibitor | Huh-7 | replicon | pEC50 | 5.74 |
| Nc1nc(NS(=O)(=O)c2ccccc2)nc(-c2ccc(F)cc2)c1-c1nc2ccccc2s1 | Enterovirus B | plaque formation | BGM, B4 |  | IC50 | 93 µg/mL |
| Nc1nc(N)c2ncn([C@@H]3O[C@H](CO)[C@@H](F)[C@@H]3F)c2n1 | Hepatitis C virus | viral replication, inhibitor | Huh-7 | replicon | EC90 | > 10 µM |
| CC1(C)OC[C@@]2(C)[C@H]3CC[C@@H]4CN(Cc5ccc(I)cc5)[C@@H](C5=CCOC5=O)C[C@H]4[C@]3(C)CC[C@H]2O1 | unidentified human coronavirus | cytopathic effect | MRC5 | 25 µM, 72 h | inhibition | 87.2% |
| Nc1nc(Cl)c2ncn([C@@H]3O[C@H](COC(=O)c4ccccc4)[C@@H](F)[C@@H]3F)c2n1 | Hepatitis C virus | viral replication, inhibitor | Huh-7 | replicon | pEC50 | 5.33 |
| Cc1c(NC(=O)CC2=NC(=O)CS2)c(=O)n(-c2ccccc2)n1C | Acinetobacter baumannii | microbial growth, well diffusion |  | 100000 µg/mL | inhibition zone | 26 mm |
| CCOC(=O)N[C@H](C(=O)N1CCC[C@H]1C(=O)Nc1ccc(C#CC#Cc2ccc(NC(=O)[C@@H]3CCCN3C(=O)[C@@H](NC(=O)OCC)C(C)C)cc2)cc1)C(C)C | Hepatitis C virus | viral replication, inhibitor, luciferase | Huh-5-2, GETYPE1B | 72 h, replicon | pEC50 | 7.05 |
| CC1(C)OC[C@@]2(C)[C@H]3CC[C@@H]4CN(Cc5ccccc5C5CC5)[C@@H](C5=CCOC5=O)C[C@H]4[C@]3(C)CC[C@H]2O1 | unidentified human coronavirus | cytopathic effect | MRC5 | 25 µM, 72 h | inhibition | 93.2% |
| N#CC(=Cc1ccccc1O)C1=NC(=O)C(=Cc2cn(-c3ccccc3)nc2-c2ccccc2)S1 | Acinetobacter baumannii | microbial killing, broth dilution |  |  | MBC | 0.25 µg/mL (≈ 0.527 µM) |
| CC1(C)OC[C@@]2(C)[C@H]3CC[C@@H]4CN(Cc5cccs5)[C@@H](C5=CCOC5=O)C[C@H]4[C@]3(C)CC[C@H]2O1 | unidentified human coronavirus | cytopathic effect | MRC5 | 25 µM, 72 h | inhibition | 38.4% |
| CCOC(=O)N[C@@H](C(=O)N1CCC[C@H]1C(=O)Nc1cccc(C#CC#Cc2cccc(NC(=O)[C@@H]3CCCN3C(=O)[C@H](NC(=O)OCC)C(C)C)c2)c1)C(C)C | Hepatitis C virus | viral replication, inhibitor, luciferase | Huh-5-2, GETYPE1B | 72 h, replicon | pEC50 | 7.15 |
| C[C@]1(CO)[C@H]2CC[C@@H]3CN(Cc4ccco4)[C@@H](C4=CCOC4=O)C[C@H]3[C@]2(C)CC[C@H]1O | unidentified human coronavirus | cytopathic effect | MRC5 | 25 µM, 72 h | inhibition | -7.7% |
| CC(C)Oc1c(NC(=O)c2ccc(NC(=O)c3ccc(NC(=O)[C@H](CC(N)=O)NC(=O)c4ccc(NC(=O)c5ccc(C#N)cn5)cc4)cc3)c(OC(C)C)c2O)ccc(C(=O)O)c1O | Proteus mirabilis | microbial growth | DSM4479 |  | MIC | 8 µg/mL (≈ 9.02 µM) |
| COc1nc(OC)c2ncn([C@@H]3O[C@H](CO)[C@@H](F)[C@@H]3F)c2n1 | Hepatitis C virus | viral replication, inhibitor | Huh-7 | replicon | pEC50 | < 5.00 |
| O=C(CNc1nc(NS(=O)(=O)c2ccccc2)ncc1-c1nc2ccccc2s1)c1ccc(Br)cc1 | Enterovirus B | plaque formation | BGM, B4 |  | IC50 | 84 µg/mL |
| COC(=O)N[C@H](C(=O)N1CCC[C@H]1C(=O)Nc1ccc(C#CC#Cc2ccc(NC(=O)[C@@H]3CCCN3C(=O)[C@@H](NC(=O)OC)C(C)C)cc2)cc1)C(C)C | Hepatitis C virus | viral replication, inhibitor, luciferase | Huh-5-2, GETYPE1B | 72 h, replicon | pEC50 | 8.00 |
| CCCCCCC/C=C/C(=O)N1C(=O)/C(=C(\O)c2ccc(OCOCCOC)cc2)C(=O)C1CC(C)C (stereo not drawn) | Proteus mirabilis | microbial growth | ATCC25933 |  | MIC | > 200 µg/mL |
